Consider three compounds from ChEMBL document CHEMBL2203171, “The use of small molecule probes to study spatially separated stimulus-induced signaling pathways” (Bioorg Med Chem Lett, 2012).

Assay type in all cases: cell-based
The target in assay [1] is T1, Toll-like receptor 3 (Mus musculus) (UniProt Q99MB1).
T1 sequence (whole entry): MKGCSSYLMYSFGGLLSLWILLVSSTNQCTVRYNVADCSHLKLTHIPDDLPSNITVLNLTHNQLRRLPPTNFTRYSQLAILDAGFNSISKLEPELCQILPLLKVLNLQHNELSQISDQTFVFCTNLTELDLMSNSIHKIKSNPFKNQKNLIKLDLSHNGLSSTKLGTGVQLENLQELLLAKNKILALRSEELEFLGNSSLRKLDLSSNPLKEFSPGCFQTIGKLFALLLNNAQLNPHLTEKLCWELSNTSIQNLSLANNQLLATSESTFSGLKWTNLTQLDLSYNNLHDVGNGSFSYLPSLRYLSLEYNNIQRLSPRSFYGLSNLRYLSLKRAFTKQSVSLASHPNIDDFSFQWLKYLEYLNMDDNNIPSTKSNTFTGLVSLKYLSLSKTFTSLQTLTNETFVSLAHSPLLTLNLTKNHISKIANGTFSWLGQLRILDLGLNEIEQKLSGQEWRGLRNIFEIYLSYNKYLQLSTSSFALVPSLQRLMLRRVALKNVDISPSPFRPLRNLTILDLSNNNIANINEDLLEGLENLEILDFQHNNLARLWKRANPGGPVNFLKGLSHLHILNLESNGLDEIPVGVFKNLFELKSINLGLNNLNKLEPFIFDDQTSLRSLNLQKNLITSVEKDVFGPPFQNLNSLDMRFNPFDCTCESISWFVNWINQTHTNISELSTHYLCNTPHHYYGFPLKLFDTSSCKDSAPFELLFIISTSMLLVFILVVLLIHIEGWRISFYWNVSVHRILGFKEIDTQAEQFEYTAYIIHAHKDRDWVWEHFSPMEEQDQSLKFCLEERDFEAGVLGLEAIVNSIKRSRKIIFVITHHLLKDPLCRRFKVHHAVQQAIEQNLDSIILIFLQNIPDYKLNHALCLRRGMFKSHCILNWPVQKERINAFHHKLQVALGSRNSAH
Description: Inhibition of TRIF recruitment to TLR3 in C57BL/6 mouse BMDM cells assessed as inhibition of pI:pC-induced IkappaBalpha degradation up to 90 mins by Western blot analysis. In outline: (§1)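 Bone marrow macrophages from C57BL/6 mice, grown in 70% growth medium (DMEM, 10% FBS) plus 30% L929-conditioned medium and given fresh medium 12-14 h before stimulation. Stimuli: IL-1 40 ng/ml, HKSA ~10^8 cfu/ml, pI:pC 50 μg/ml or CpG 10 μg/ml, ± compound at 10 μM (final) added from a 200x DMSO stock. IκBα and p38 profiled by immunoblot. Three independent experiments, quantitated and normalized.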
For orientation: In western blotting, separated proteins are transferred to a membrane and probed.

Assay [2] addresses T2, Inhibitor of nuclear factor kappa-B kinase subunit beta (Mus musculus) (UniProt O88351).
T2 sequence (whole entry): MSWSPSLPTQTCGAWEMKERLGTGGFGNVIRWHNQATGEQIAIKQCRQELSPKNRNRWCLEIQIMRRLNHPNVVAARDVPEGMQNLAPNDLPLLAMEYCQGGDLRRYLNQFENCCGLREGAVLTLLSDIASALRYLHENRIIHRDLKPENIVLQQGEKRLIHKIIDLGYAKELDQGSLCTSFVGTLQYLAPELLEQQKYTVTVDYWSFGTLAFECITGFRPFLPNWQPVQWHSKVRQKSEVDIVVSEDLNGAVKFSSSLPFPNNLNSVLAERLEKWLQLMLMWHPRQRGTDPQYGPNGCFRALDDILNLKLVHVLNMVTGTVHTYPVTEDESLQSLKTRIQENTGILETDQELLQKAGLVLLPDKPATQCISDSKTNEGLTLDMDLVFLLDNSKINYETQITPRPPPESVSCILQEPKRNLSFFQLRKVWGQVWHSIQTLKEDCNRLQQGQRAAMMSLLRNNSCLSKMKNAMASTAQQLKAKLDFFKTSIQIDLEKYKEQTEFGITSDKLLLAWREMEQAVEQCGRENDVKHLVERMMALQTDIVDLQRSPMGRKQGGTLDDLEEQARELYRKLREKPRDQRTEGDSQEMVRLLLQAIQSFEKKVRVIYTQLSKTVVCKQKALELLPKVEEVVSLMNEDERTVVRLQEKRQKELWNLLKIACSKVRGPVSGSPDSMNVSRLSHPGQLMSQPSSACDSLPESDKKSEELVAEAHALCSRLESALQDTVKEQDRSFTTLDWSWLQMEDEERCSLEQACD
Description: Inhibition of IKKbeta in C57BL/6 mouse BMDM cells assessed as inhibition of LPS-induced IkappaBalpha degradation at 50 uM up to 90 mins by Western blot analysis.

The target of assay [3] is T3, Toll-like receptor 9 (Mus musculus) (UniProt Q9EQU3).
T3 sequence (whole entry): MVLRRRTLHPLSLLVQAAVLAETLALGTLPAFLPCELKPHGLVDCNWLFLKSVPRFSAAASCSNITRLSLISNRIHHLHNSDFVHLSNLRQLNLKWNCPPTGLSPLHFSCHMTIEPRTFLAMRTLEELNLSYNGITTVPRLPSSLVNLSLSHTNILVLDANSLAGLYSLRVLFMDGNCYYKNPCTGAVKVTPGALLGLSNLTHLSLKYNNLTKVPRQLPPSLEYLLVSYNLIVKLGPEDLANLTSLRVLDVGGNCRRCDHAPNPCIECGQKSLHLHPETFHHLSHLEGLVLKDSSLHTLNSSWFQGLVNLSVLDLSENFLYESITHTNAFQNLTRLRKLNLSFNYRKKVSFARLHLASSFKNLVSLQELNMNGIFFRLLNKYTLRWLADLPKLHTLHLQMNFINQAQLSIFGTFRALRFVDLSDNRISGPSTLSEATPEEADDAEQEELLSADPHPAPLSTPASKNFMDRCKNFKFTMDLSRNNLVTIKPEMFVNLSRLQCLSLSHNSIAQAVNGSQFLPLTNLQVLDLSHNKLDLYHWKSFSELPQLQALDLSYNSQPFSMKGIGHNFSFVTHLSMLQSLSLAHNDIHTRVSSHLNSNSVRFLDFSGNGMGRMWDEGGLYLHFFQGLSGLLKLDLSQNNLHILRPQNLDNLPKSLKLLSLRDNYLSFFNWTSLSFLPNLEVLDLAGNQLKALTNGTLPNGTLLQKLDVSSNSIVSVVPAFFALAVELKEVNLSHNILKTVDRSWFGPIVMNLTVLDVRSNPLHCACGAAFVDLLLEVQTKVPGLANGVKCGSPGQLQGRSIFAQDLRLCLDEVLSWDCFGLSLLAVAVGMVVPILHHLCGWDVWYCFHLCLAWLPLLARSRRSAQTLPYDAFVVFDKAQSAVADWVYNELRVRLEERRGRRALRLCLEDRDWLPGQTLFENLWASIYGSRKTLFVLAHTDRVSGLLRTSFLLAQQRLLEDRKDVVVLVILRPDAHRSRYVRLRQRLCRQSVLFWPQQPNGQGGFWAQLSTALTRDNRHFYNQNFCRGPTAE
Description: Inhibition of MyD88 recruitment to TLR9 in C57BL/6 mouse BMDM cells assessed as inhibition of CpG-induced IkappaBalpha phosphorylation up to 90 mins by Western blot analysis. In a few lines: as §1

Calls of active or inactive are those of the source. The calls are words filed in the database; no cut-off is given here.

`O=C(CCCCCCCC(=O)ON1C(=O)CCC1=O)Oc1ccc2cc(C(C(=O)NCc3ccccc3)N(C(=O)Cc3ccc4c(c3)OCO4)C3CC3)ccc2c1` (centres undefined): the inhibition entry in assay [1] and in assay [3] was “Active” each time. The “inhibition (active/not active)” value in assay [2] was “Active”.

Regarding `O=C(CCCCCN1C(=O)C=CC1=O)Oc1ccc2cc(C(C(=O)NCc3ccccc3)N(C(=O)Cc3ccc4c(c3)OCO4)C3CC3)ccc2c1` (centres undefined), the inhibition result in assay [1] and in assay [3] was “Active” each time. In assay [2], the “inhibition (active/not active)” value is “Active”.

Take `O=C(CCCCCN1C(=O)CCC1=O)Oc1ccc2cc(C(C(=O)NCc3ccccc3)N(C(=O)Cc3ccc4c(c3)OCO4)C3CC3)ccc2c1` (centres undefined): the inhibition entry in assay [1] and in assay [3] was “Active” in each case. Moreover, in assay [2], the “inhibition (active/not active)” value is “inactive”.
